Source: ChEMBL document CHEMBL3627597, “Synthesis of Fluorine-Containing Phosphodiesterase 10A (PDE10A) Inhibitors and the In Vivo Evaluation of F-18 Labeled PDE10A PET Tracers in Rodent and Nonhuman Primate” (J Med Chem, 2015)

Key:
[1] = system: Kidney; assay: Biodistribution in Sprague-Dawley rat kidney at 1.48 to 2.22 MBq, iv measured at 30 mins by gamma counting analysis; type: ADME, organism-based; settings: in vivo, 0.5 h
How it was run: (§1)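 Male Sprague-Dawley rats (250 - 400 g), tail-vein injection of 1.48 - 2.22 MBq radiotracer under 2.5% isoflurane in oxygen; n=4 per time point, euthanized at 5, 30 and 60 min p.i. Brain regions obtained by gross dissection; peripheral tissues collected. Samples weighed, gamma-counted against a diluted-injectate standard; %ID/g calculated.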

[2] = system: Liver; assay: Biodistribution in Sprague-Dawley rat liver at 1.48 to 2.22 MBq, iv measured at 30 mins by gamma counting analysis; type: ADME, organism-based; settings: in vivo, 0.5 h; how it was run: as §1
[3] = system: Nucleic Acid; assay: Ratio of drug level in striatum to hippocampus in cynomolgus monkey at 185 to 259 MBq, iv measured at 40 mins by micro PET image analysis; type: ADME, organism-based, Macaca fascicularis; settings: in vivo
How it was run: (§2)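 Adult male cynomolgus macaques (~4–6 kg), three independent PET studies per tracer on a microPET Focus 220. Animals fasted 12 h and anesthetized with ketamine (10 mg/kg) plus glycopyrrolate (0.13 mg/kg) i.m. A 10 min positioning transmission scan and a 45 min attenuation transmission scan were run, then a 3 h dynamic emission scan after venous tracer injection. Regional TACs came from ROIs, expressed as SUV (body weight, injected dose).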

[4] = system: Striatum; assay: Biodistribution in Sprague-Dawley rat striatum at 1.48 to 2.22 MBq, iv measured at 30 mins by gamma counting analysis; type: ADME, organism-based; settings: in vivo, 0.5 h; how it was run: as §1
[5] = Metabolic stability in cynomolgus monkey plasma assessed as compound remaining at 185 to 259 MBq, iv measured at 60 mins by HPLC analysis; type: ADME, organism-based, Macaca fascicularis; settings: read-out: Stability
How it was run: (§3)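 Arterial blood (~1.5 mL) drawn at 2, 15, 30, 60 and 90 min p.i. into heparinized syringes, then centrifuged to plasma. Plasma deproteinated with 2 parts ice-cold methanol. Extract run on C-18 HPLC, MeCN/0.1 M ammonium formate pH 4.5, 0.9 mL/min, UV 254 nm. 1-min fractions over 16 min were well-counted and decay-corrected; parent percentage taken from recovered activity.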

[6] = system: Plasma; assay: Retention time of the compound in cynomolgus monkey plasma at 185 to 259 MBq, iv by HPLC analysis; type: ADME, organism-based, Macaca fascicularis; how it was run: as §3
[7] = system: Caudate; assay: Drug uptake in cynomolgus monkey caudate at 185 to 259 MBq, iv measured over 180 mins by micro PET image analysis; type: ADME, organism-based, Macaca fascicularis, Caudate nucleus; settings: in vivo, 3 h
How it was run: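 Adult male cynomolgus macaques (~4–6 kg), three studies per tracer, fasted 12 h. Induction with ketamine 10 mg/kg plus glycopyrrolate 0.13 mg/kg i.m. Transmission scans of 10 min for positioning and 45 min for attenuation correction, then a 3 h dynamic microPET emission scan after venous injection of 185 - 259 MBq. ROI time-activity curves expressed as SUV (body weight and injected dose).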

[8] = system: Nucleic Acid; assay: Ratio of drug level in striatum to cortex in Sprague-Dawley rat at 1.48 to 2.22 MBq, iv measured at 5 to 30 mins by gamma counting analysis; type: ADME, organism-based; settings: in vivo
How it was run: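 Striatum, cerebellum and cortex obtained by gross dissection from Sprague-Dawley rats (250 - 400 g, n=4 per time point) after tail-vein injection of 1.48 - 2.22 MBq under isoflurane anesthesia. Tissues weighed and gamma-counted with an injectate standard to give %ID/g; ratios taken from striatal versus non-target uptake.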

[9] = system: Brain; assay: Biodistribution in Sprague-Dawley rat brain at 1.48 to 2.22 MBq, iv measured at 5 mins by gamma counting analysis; type: ADME, organism-based; settings: in vivo; how it was run: as §1
[10] = system: Brain; assay: Biodistribution in Sprague-Dawley rat brain at 1.48 to 2.22 MBq, iv measured at 60 mins by gamma counting analysis; type: ADME, organism-based; settings: in vivo, 1 h; how it was run: as §1
[11] = system: Nucleic Acid; assay: Ratio of drug level in striatum to white matter in cynomolgus monkey at 185 to 259 MBq, iv measured at 40 mins by micro PET image analysis; type: ADME, organism-based, Macaca fascicularis; settings: in vivo; how it was run: as §2
[12] = system: Liver; assay: Biodistribution in Sprague-Dawley rat liver at 1.48 to 2.22 MBq, iv measured at 60 mins by gamma counting analysis; type: ADME, organism-based; settings: in vivo, 1 h; how it was run: as §1
[13] = system: Rattus norvegicus; assay: Biodistribution in Sprague-Dawley rat fat tissue at 1.48 to 2.22 MBq, iv measured at 60 mins by gamma counting analysis; type: ADME, organism-based, Adipose tissue; settings: in vivo, 1 h; how it was run: as §1
[14] = system: Muscle tissue; assay: Biodistribution in Sprague-Dawley rat muscle at 1.48 to 2.22 MBq, iv measured at 5 mins by gamma counting analysis; type: ADME, organism-based; settings: in vivo; how it was run: as §1
[15] = system: Brain; assay: Biodistribution in Sprague-Dawley rat brain at 1.48 to 2.22 MBq, iv measured at 30 mins by gamma counting analysis; type: ADME, organism-based; settings: in vivo, 0.5 h; how it was run: as §1
[16] = Metabolic stability in cynomolgus monkey plasma assessed as compound remaining at 185 to 259 MBq, iv measured at 15 mins by HPLC analysis; type: ADME, organism-based, Macaca fascicularis; settings: read-out: Stability; how it was run: as §3

For Cn1cc(-c2ccncc2)c(-c2ccc(OCc3nc4ccccc4cc3OCC[18F])cc2)n1, which Drug uptake [1] is on record?
The Drug uptake was 1.022 % ID/g.

What about the Drug uptake [2] of the same compound?
Its Drug uptake is 3.17 % ID/g.

What about the Ratio [3] of the same compound?
Its Ratio is over 3.

What about the Drug uptake [4] of the same compound?
The Drug uptake was “Active”.

And the remaining at 1 h [5]?
Its remaining at 1 h is 55%.

What about the Retention_time [6] of the same compound?
The Retention_time was 10.5 min.

And the Drug uptake [7]?
The Drug uptake was “Active”.

And the Ratio [8]?
The Ratio was over 2.

What about the Drug uptake [9] of the same compound?
Its Drug uptake is 0.092 % ID/g.

And the Drug uptake [10]?
The Drug uptake was 0.149 % ID/g.

What about the Ratio [11] of the same compound?
The Ratio was over 3.

What about the Drug uptake [12] of the same compound?
The Drug uptake was 1.8 % ID/g.

What about the Drug uptake [13] of the same compound?
The Drug uptake was 0.124 % ID/g.

And the Drug uptake [14]?
The Drug uptake was 0.166 % ID/g.

What about the Drug uptake [15] of the same compound?
Its Drug uptake is 0.129 % ID/g.

What about the remaining at 0.25 h [16] of the same compound?
The remaining at 0.25 h was 90%.
